{"data": "Assay results of several laboratories", "target": "STE20-like serine/threonine-protein kinase (SLK, Homo sapiens, UniProt Q9H2G2)"}
{"Structure (SMILES)": "Cc1nn(C)cc1-c1nc2c(N3CCN(Cc4ccc(Cl)cc4)CC3)c(Cl)cnc2[nH]1", "effect on": "binding", "technique": "competition with immobilised ligand", "concentration": "1 µM", "quantity": "remaining binding", "result": "100%"}
{"Structure (SMILES)": "N#CC1(c2ccccn2)CCN(Cc2cc(C(=O)O)c(=O)n3ccccc23)CC1", "effect on": "cell-free assay", "technique": "competition with immobilised ligand", "concentration": "1 µM", "quantity": "remaining binding", "result": "99%"}
{"Structure (SMILES)": "O=c1[nH]c2ccccc2n1C1CCN(Cc2ccc(-c3[nH]c4cc5ncnc5cc4nc3-c3ccccc3)cc2)CC1", "effect on": "cell-free assay", "concentration": "0.5 µM", "quantity": "remaining signal", "result": "97.7%"}
{"Structure (SMILES)": "Nc1ncc(-c2nc(N3CCOCC3)nc(N3CCOCC3)n2)c(C(F)F)n1", "effect on": "binding", "technique": "competition with immobilised ligand", "concentration": "10 µM", "quantity": "remaining binding", "result": "24%"}
{"Structure (SMILES)": "COc1ncccc1-c1cnn2ccc(N3CCN(C(=O)OC(C)C)CC3)nc12", "effect on": "binding", "technique": "competition with immobilised ligand", "concentration": "1 µM", "quantity": "remaining binding", "result": "100%"}
{"Structure (SMILES)": "COc1cc(Nc2ncc(F)c(Nc3ccc4c(n3)NC(=O)C(C)(C)O4)n2)cc(OC)c1OC", "effect on": "binding", "concentration": "10 µM", "quantity": "inhibition", "result": "100%"}
{"Structure (SMILES)": "Cn1cc(-c2cc(F)cc(N3CCn4c(cc5c4CCCC5)C3=O)c2CO)cc(Nc2ccc(N3CCN(C4COC4)CC3)cn2)c1=O", "effect on": "enzyme activity", "action": "inhibitor", "concentration": "0.1 µM", "quantity": "inhibition", "result": "4%"}
{"Structure (SMILES)": "Cn1cncc1[C@@](O)(COc1ccc(C#N)cc1-c1ccc(OC(F)(F)F)cc1)c1ccc(C#N)cc1", "effect on": "cell-free assay", "technique": "competition with immobilised ligand", "concentration": "1 µM", "quantity": "remaining binding", "result": "100%"}
{"Structure (SMILES)": "CC(C)(C)c1cc(C=C(C#N)C#N)cc(Br)c1O", "effect on": "enzyme activity", "action": "inhibitor", "concentration": "0.5 µM", "quantity": "remaining activity", "result": "94.7%"}
{"Structure (SMILES)": "Cn1cc(-c2cccc(N3CCc4c(sc5c4CC(C)(C)C5)C3=O)c2CO)cc(Nc2ccncn2)c1=O", "effect on": "enzyme activity", "action": "inhibitor", "concentration": "1 µM", "quantity": "inhibition", "result": "4%"}
